In ChEMBL document CHEMBL1649571, “In vitro activity of TR-700, the active ingredient of the antibacterial prodrug TR-701, a novel oxazolidinone antibacterial agent” (2009):
Converted amounts (≈) assume the structure as drawn.

What was measured:
Type in all cases: functional
[1] = test system: Staphylococcus epidermidis; assay: Antibacterial activity against methicillin-resistant Staphylococcus epidermidis by CLSI M7-A7 broth microdilution method
How it was run: (§1)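 Reference broth microdilution MIC under aerobic conditions on recent (2005–2008) clinical isolates from U.S. and non-U.S. sites. QC strains run alongside, required to fall within published CLSI ranges.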

Staphylococcus aureus [2] = assay: Antibacterial activity against methicillin-susceptible Staphylococcus aureus by CLSI M7-A7 broth microdilution method; how it was run: as §1
Staphylococcus aureus [3] = assay: Antibacterial activity against community-acquired methicillin-resistant Staphylococcus aureus by CLSI M7-A7 broth microdilution method; how it was run: as §1
Staphylococcus aureus [4] = assay: Antibacterial activity against methicillin-resistant Staphylococcus aureus by CLSI M7-A7 broth microdilution method; how it was run: as §1
[5] = test system: Staphylococcus epidermidis; assay: Antibacterial activity against methicillin-susceptible Staphylococcus epidermidis by CLSI M7-A7 broth microdilution method
Enterococcus faecium [6] = assay: Antibacterial activity against vancomycin-resistant Enterococcus faecium by CLSI M7-A7 broth microdilution method; how it was run: as §1
Streptococcus pneumoniae [7] = assay: Antibacterial activity against penicillin-resistant Streptococcus pneumoniae by CLSI M7-A7 broth microdilution method; how it was run: as §1
Bacteroides ovatus = assay: Antibacterial activity against Bacteroides ovatus by CLSI M11-A7 agar dilution method
How it was run: (§2)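 Recent (2005 to 2008) clinical isolates. Anaerobes grown 48 h in an anaerobic glove box, with inoculum suspensions made in prereduced broth inside the box. A Steers replicator stamped the inoculum onto drug-supplemented agar. After absorption, plates were incubated 48 h at 37°C, then removed from the box and the MIC read. QC strains were run against the CLSI ranges.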

Streptococcus pyogenes = assay: Antibacterial activity against Streptococcus pyogenes by CLSI M7-A7 broth microdilution broth microdilution method; how it was run: as §1
Streptococcus pneumoniae [8] = assay: Antibacterial activity against penicillin-intermediate Streptococcus pneumoniae by CLSI M7-A7 broth microdilution method; how it was run: as §1
Enterococcus faecalis [9] = assay: Antibacterial activity against vancomycin-susceptible Enterococcus faecalis by CLSI M7-A7 broth microdilution method; how it was run: as §1
Haemophilus influenzae = assay: Antibacterial activity against Haemophilus influenzae by CLSI M7-A7 broth microdilution method
How it was run: (§3)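 Recent (2005 to 2008) clinical isolates from U.S. (80%) and non-U.S. (20%) sites. Aerobic MICs were determined by CLSI reference broth microdilution, with quality control strains checked against the published CLSI ranges.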

Prevotella sp. = assay: Antibacterial activity against Prevotella sp. by CLSI M11-A7 agar dilution method; how it was run: as §2
Streptococcus pneumoniae [10] = assay: Antibacterial activity against penicillin-susceptible Streptococcus pneumoniae by CLSI M7-A7 broth microdilution method; how it was run: as §1
Moraxella catarrhalis = assay: Antibacterial activity against Moraxella catarrhalis by CLSI M7-A7 broth microdilution method; how it was run: as §3
[11] = test system: Peptostreptococcus anaerobius; assay: Antibacterial activity against Peptostreptococcus anaerobius by CLSI M11-A7 agar dilution method; how it was run: as §2
[12] = test system: Bacteroides thetaiotaomicron; assay: Antibacterial activity against Bacteroides thetaiotaomicron by CLSI M11-A7 agar dilution method; how it was run: as §2
Parvimonas micra = assay: Antibacterial activity against Peptostreptococcus micros by CLSI M11-A7 agar dilution method; how it was run: as §2
Clostridium perfringens = assay: Antibacterial activity against Clostridium perfringens by CLSI M11-A7 agar dilution method
How it was run: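 Reference agar dilution MIC on recent (2005–2008) clinical isolates. Cultures grown 48 h in an anaerobic glove box; inoculum suspended in prereduced broth inside the box and stamped by Steers replicator onto drug-supplemented agar. Plates incubated 48 h at 37°C before MIC reading. QC strains run alongside, required to fall within CLSI ranges.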

[13] = test system: Porphyromonas asaccharolytica; assay: Antibacterial activity against Porphyromonas asaccharolytica by CLSI M11-A7 agar dilution method; how it was run: as §2
Phocaeicola vulgatus = assay: Antibacterial activity against Bacteroides vulgatus by CLSI M11-A7 agar dilution method; how it was run: as §2
Enterococcus faecalis [14] = assay: Antibacterial activity against vancomycin-resistant Enterococcus faecalis by CLSI M7-A7 broth microdilution method; how it was run: as §1
Bacteroides fragilis = assay: Antibacterial activity against Bacteroides fragilis by CLSI M11-A7 agar dilution method; how it was run: as §2
Streptococcus agalactiae = assay: Antibacterial activity against Streptococcus agalactiae by CLSI M7-A7 broth microdilution method; how it was run: as §1
Enterococcus faecium [15] = assay: Antibacterial activity against vancomycin-susceptible Enterococcus faecium by CLSI M7-A7 broth microdilution method; how it was run: as §1

## Cc1onc(-c2ccccc2)c1C(=O)N[C@@H]1C(=O)N2[C@@H]1SC(C)(C)[C@@H]2C(=O)O [OXACILLIN]
[1]
  MIC50: 16 µg/mL (≈ 39.9 µM)
  MIC90: > 32 µg/mL
Staphylococcus aureus [2]
  MIC50: 0.25 µg/mL (≈ 0.623 µM)
  MIC90: 0.5 µg/mL (≈ 1.25 µM)
Staphylococcus aureus [3]
  MIC50: 32 µg/mL (≈ 79.7 µM)
  MIC90: 32 µg/mL (≈ 79.7 µM)
Staphylococcus aureus [4]
  MIC50: 32 µg/mL (≈ 79.7 µM)
  MIC90: 32 µg/mL (≈ 79.7 µM)
[5]
  MIC50: 0.12 µg/mL (≈ 0.299 µM)
  MIC90: 0.25 µg/mL (≈ 0.623 µM)

## Cn1nnc(-c2ccc(-c3ccc(N4C[C@H](CO)OC4=O)cc3F)cn2)n1 [TEDIZOLID]
Enterococcus faecium [6]
  MIC50: 0.5 µg/mL (≈ 1.35 µM)
  MIC90: 0.5 µg/mL (≈ 1.35 µM)
Streptococcus pneumoniae [7]
  MIC50: 0.25 µg/mL (≈ 0.675 µM)
  MIC90: 0.25 µg/mL (≈ 0.675 µM)
[1]
  MIC50: 0.25 µg/mL (≈ 0.675 µM)
  MIC90: 0.5 µg/mL (≈ 1.35 µM)
Bacteroides ovatus
  MIC50: 2 µg/mL (≈ 5.4 µM)
  MIC90: 8 µg/mL (≈ 21.6 µM)
Streptococcus pyogenes
  MIC50: 0.25 µg/mL (≈ 0.675 µM)
  MIC90: 0.5 µg/mL (≈ 1.35 µM)
Streptococcus pneumoniae [8]
  MIC50: 0.25 µg/mL (≈ 0.675 µM)
  MIC90: 0.25 µg/mL (≈ 0.675 µM)
Enterococcus faecalis [9]
  MIC50: 0.5 µg/mL (≈ 1.35 µM)
  MIC90: 1 µg/mL (≈ 2.7 µM)
Haemophilus influenzae
  MIC50: 8 µg/mL (≈ 21.6 µM)
  MIC90: 16 µg/mL (≈ 43.2 µM)
Staphylococcus aureus [2]
  MIC50: 0.5 µg/mL (≈ 1.35 µM)
  MIC90: 0.5 µg/mL (≈ 1.35 µM)
Prevotella sp.
  MIC50: 1 µg/mL (≈ 2.7 µM)
  MIC90: 4 µg/mL (≈ 10.8 µM)
Streptococcus pneumoniae [10]
  MIC50: 0.25 µg/mL (≈ 0.675 µM)
  MIC90: 0.25 µg/mL (≈ 0.675 µM)
Moraxella catarrhalis
  MIC50: 2 µg/mL (≈ 5.4 µM)
  MIC90: 4 µg/mL (≈ 10.8 µM)
[11]
  MIC50: 0.25 µg/mL (≈ 0.675 µM)
  MIC90: 0.5 µg/mL (≈ 1.35 µM)
Staphylococcus aureus [3]
  MIC50: 0.5 µg/mL (≈ 1.35 µM)
  MIC90: 0.5 µg/mL (≈ 1.35 µM)
[12]
  MIC: 2 µg/mL (≈ 5.4 µM)
  MIC50: 2 µg/mL (≈ 5.4 µM)
  MIC90: 2 µg/mL (≈ 5.4 µM)
Staphylococcus aureus [4]
  MIC50: 0.5 µg/mL (≈ 1.35 µM)
  MIC90: 0.5 µg/mL (≈ 1.35 µM)
[5]
  MIC50: 0.25 µg/mL (≈ 0.675 µM)
  MIC90: 0.5 µg/mL (≈ 1.35 µM)
Parvimonas micra
  MIC50: 0.25 µg/mL (≈ 0.675 µM)
  MIC90: 0.5 µg/mL (≈ 1.35 µM)
Clostridium perfringens
  MIC50: 0.5 µg/mL (≈ 1.35 µM)
  MIC90: 2 µg/mL (≈ 5.4 µM)
[13]
  MIC: 0.25 µg/mL (≈ 0.675 µM)
  MIC50: 0.25 µg/mL (≈ 0.675 µM)
  MIC90: 0.5 µg/mL (≈ 1.35 µM)
Phocaeicola vulgatus
  MIC50: 2 µg/mL (≈ 5.4 µM)
  MIC90: 4 µg/mL (≈ 10.8 µM)
Enterococcus faecalis [14]
  MIC50: 0.5 µg/mL (≈ 1.35 µM)
  MIC90: 0.5 µg/mL (≈ 1.35 µM)
Bacteroides fragilis
  MIC50: 4 µg/mL (≈ 10.8 µM)
  MIC90: 4 µg/mL (≈ 10.8 µM)
Streptococcus agalactiae
  MIC50: 0.25 µg/mL (≈ 0.675 µM)
  MIC90: 0.5 µg/mL (≈ 1.35 µM)
Enterococcus faecium [15]
  MIC50: 0.5 µg/mL (≈ 1.35 µM)
  MIC90: 1 µg/mL (≈ 2.7 µM)

## CN[C@H](CC(C)C)C(=O)N[C@H]1C(=O)N[C@@H](CC(N)=O)C(=O)N[C@H]2C(=O)N[C@H]3C(=O)N[C@H](C(=O)N[C@H](C(=O)O)c4cc(O)cc(O)c4-c4cc3ccc4O)[C@H](O)c3ccc(c(Cl)c3)Oc3cc2cc(c3O[C@@H]2O[C@H](CO)[C@@H](O)[C@H](O)[C@H]2O[C@H]2C[C@](C)(N)[C@H](O)[C@H](C)O2)Oc2ccc(cc2Cl)[C@H]1O [VANCOMYCIN]
Enterococcus faecium [6]
  MIC50: > 32 µg/mL
  MIC90: > 32 µg/mL
Streptococcus pneumoniae [7]
  MIC50: 0.25 µg/mL (≈ 0.173 µM)
  MIC90: 0.5 µg/mL (≈ 0.345 µM)
[1]
  MIC50: 2 µg/mL (≈ 1.38 µM)
  MIC90: 2 µg/mL (≈ 1.38 µM)
Streptococcus pyogenes
  MIC50: 0.5 µg/mL (≈ 0.345 µM)
  MIC90: 0.5 µg/mL (≈ 0.345 µM)
Streptococcus pneumoniae [8]
  MIC: 0.25 µg/mL (≈ 0.173 µM)
  MIC50: 0.25 µg/mL (≈ 0.173 µM)
  MIC90: 0.5 µg/mL (≈ 0.345 µM)
Enterococcus faecalis [9]
  MIC50: 1 µg/mL (≈ 0.69 µM)
  MIC90: 2 µg/mL (≈ 1.38 µM)
Staphylococcus aureus [2]
  MIC50: 1 µg/mL (≈ 0.69 µM)
  MIC90: 1 µg/mL (≈ 0.69 µM)
Streptococcus pneumoniae [10]
  MIC50: 0.25 µg/mL (≈ 0.173 µM)
  MIC90: 0.5 µg/mL (≈ 0.345 µM)
Staphylococcus aureus [3]
  MIC50: 4 µg/mL (≈ 2.76 µM)
  MIC90: 4 µg/mL (≈ 2.76 µM)
Staphylococcus aureus [4]
  MIC50: 1 µg/mL (≈ 0.69 µM)
  MIC90: 1 µg/mL (≈ 0.69 µM)
[5]
  MIC50: 2 µg/mL (≈ 1.38 µM)
  MIC90: 2 µg/mL (≈ 1.38 µM)
Enterococcus faecalis [14]
  MIC50: > 32 µg/mL
  MIC90: > 32 µg/mL
Streptococcus agalactiae
  MIC50: 0.5 µg/mL (≈ 0.345 µM)
  MIC90: 0.5 µg/mL (≈ 0.345 µM)
Enterococcus faecium [15]
  MIC50: 1 µg/mL (≈ 0.69 µM)
  MIC90: 1 µg/mL (≈ 0.69 µM)
